Calls of active or inactive are those of the source. The rule behind the calls is not given here.
What was measured:
Lipid bilayer [1] = assay: Binding affinity to 1,2-dimyristoyl-sn-glycero-3-phosphocholine bilayer assessed as change in main phase transition temperature at low concentration by differential scanning calorimetry; format: physicochemical
Outline: (§1)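 Differential scanning calorimetry on 15 mM multilamellar DMPC vesicles in 50 mM sodium phosphate (ionic strength 154 mM with NaCl, pH 7.5). Terpenoid added in MeOH (below 10 μL); the x = 0 control received 10 μL MeOH. Terpenoid mole fraction varied from 0 to 0.15. Main-transition Tm, pretransition temperature and transition enthalpy were read from the thermograms.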

Lipid bilayer [2] = assay: Binding affinity to Me-5-DSA labelled 1,2-dimyristoyl-sn-glycero-3-phosphocholine bilayer containing assessed as change in membrane fluidity by electron paramagnetic resonance spectroscopy
Outline: (§2)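 DMPC membranes carrying a spin label, either pure or with terpenoid at 15 mol % (Me-5-DSA also over a concentration series). Samples held in hematocrit tubes and equilibrated 10 min at 35 °C. X-band spectra (~9.4 GHz, ~2 mW, 100 kHz modulation, 1 G amplitude), usually five scans summed. Order parameter from hyperfine splittings. Rotational correlation times from central-line width and line heights as a fluidity measure.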

Lipid bilayer [3] = assay: Binding affinity to Me-16-DSA labelled 1,2-dimyristoyl-sn-glycero-3-phosphocholine bilayer containing assessed as change in membrane fluidity by electron paramagnetic resonance spectroscopy; outline: as §2
[4] = 1,2-dimyristoyl-sn-glycero-3-phosphocholine bilayer-water partition coefficient, K of the compound at 300 uM by isothermal titration calorimetry at 35 deg C; format: physicochemical; conditions: DMPC vesicles/water
Outline: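 DMPC vesicles hydrated in 50 mM sodium phosphate (ionic strength 154 mM with NaCl, pH 7.5), extruded at 35 °C through 100 nm filters. Lipid suspension (1–20 mM) injected in small aliquots into ~300 μM terpenoid in the ITC cell (1.409 mL). Integrated heats per injection fitted with a dilution-heat term to give K and ΔH. ΔG0 = −RTln(55.5K). ΔCP from linear regression of ΔH versus temperature.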

Lipid bilayer [5] = assay: Binding affinity to 1,2-dimyristoyl-sn-glycero-3-phosphocholine bilayer assessed as increase in pre-transition temperature at low concentration by differential scanning calorimetry (reference value: 12.7 deg C); format: physicochemical; outline: as §1
Lipid bilayer [6] = assay: Binding affinity to CSL labelled 1,2-dimyristoyl-sn-glycero-3-phosphocholine bilayer containing assessed as change in membrane fluidity by electron paramagnetic resonance spectroscopy; outline: as §2
Lipid bilayer [7] = assay: Binding affinity to 1,2-dimyristoyl-sn-glycero-3-phosphocholine bilayer assessed as decrease in main phase transition temperature at high concentration by differential scanning calorimetry (reference value: 24.4 deg C); format: physicochemical; outline: as §1
Lipid bilayer [8] = assay: Binding affinity to 5-DSA labelled 1,2-dimyristoyl-sn-glycero-3-phosphocholine bilayer containing assessed as change in membrane fluidity by electron paramagnetic resonance spectroscopy; outline: as §2

Row | Activity (Lipid bilayer [1]) | Activity (Lipid bilayer [2]) | Activity (Lipid bilayer [3]) | Ko [4] [M⁻¹] | T (Lipid bilayer [5]) [°C] | Activity (Lipid bilayer [6]) | T (Lipid bilayer [7]) [°C] | Activity (Lipid bilayer [8]) | Activity [4] | Structure (SMILES)
1 | Not Active | inactive | inactive | 10900 | 14.5 | inactive | 16.3 | inactive |  | C=C(C)[C@H]1CC=C(C)CC1 [D-LIMONENE]
2 |  |  |  |  |  |  |  |  | Not Active | C=C(C)[C@@H]1CC=C(C(=O)O)CC1 [PERILLIC ACID]
3 | Not Active | inactive | inactive | 305 |  | inactive | 19.4 | inactive |  | C=C(C)[C@@H]1CC=C(CO)CC1 [PERILLYL ALCOHOL]

Row | Structure (SMILES) | Activity (Lipid bilayer [1]) | Activity (Lipid bilayer [2]) | Activity (Lipid bilayer [3]) | Ko [4] [M⁻¹] | T (Lipid bilayer [5]) [°C] | Activity (Lipid bilayer [6]) | T (Lipid bilayer [7]) [°C] | Activity (Lipid bilayer [8]) | Activity [4]
4 | C=C(C)C1CC=C(C=O)CC1 (stereo not drawn) [PERILLALDEHYDE] | Not Active | inactive | inactive | 215 |  | inactive | 19.4 | inactive | 

From ChEMBL document CHEMBL2010686, “Influence of the active compounds of Perilla frutescens leaves on lipid membranes” (J Nat Prod, 2012)
